From PubChem BioAssay
The list is not random: actives were taken first. Their share in the collection is about 9.2%.
Lmaj promast: Leishmania major promastigote growth inhibition, primary screen; Leishmania major promastigotes, resazurin fluorescence viability; inhibition, % at 10 µM; 200,000 compounds, 9% hits; in the data active = inhibition above about 50%;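 also: promastigotes grown with compound for 44 hours at 28 °C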
PTEN del growth: growth suppression of PTEN-null HCT116, primary screen, cell-based, CellTiter-Glo. HCT116 PTEN-null viability, 60 h; active compounds read low. viability, % at 10 µM. 140,000 compounds, 1.2% hits;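 active = viability at or below a set limit, 4 SD under the median of all tested compounds, cut at about 3.7% in these data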;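 also: PTEN knockout HCT116 line with beta catenin targeted HCT116 as companion control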
Autophagy mod: autophagy modulators in MEF cells, primary screen, imaging, high-content, MEF GFP-LC3; MEF GFP-LC3 puncta imaging; test concentration mostly 10 µM; calls only at 10 µM (by protocol); 190,000 compounds, 0.98% hits; AID 463193, 2010;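 active = percentage of spot-positive cells more than 3 SD above its plate mean, without a fluorescence outlier flag or 80% toxicity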;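 also: spot-positive cell cutoff set from DMSO-treated cells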
bCat KO growth: primary screen for growth suppressors in beta-catenin knockout HCT116 cells (colon tumor, human) | HCT116 beta-catenin knockout viability, CellTiter-Glo, 60 h; active compounds read low | viability, % at 10 µM | 140,000 compounds, 1.5% hits;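 active = viability at or under a set limit, the compound median less 4 SD, cut at about 6% in these data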;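 also: 0% = Hyamine 1622 control at 20 µM and 100% = untreated cell control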
Dynein cargo inh: inhibitors of GR-EGFP nuclear translocation, primary screen, dynein cargo transport inhibitor project, imaging, high-content, 3617.4 mouse cells | AID 1381, 2008 | 220,000 compounds, 0.47% hits | test concentration mostly 20 µM; stimulated with dexamethasone, 1 µM; active compounds read low | z-score, hits read low;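 active = plate z-score of nuclear minus cytoplasmic receptor signal below a set negative limit, without overly bright fluorescence or cell loss, cut at about -3.5 in these data, passing the limit was not always enough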;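 also: z-score of nuclear minus cytoplasmic ring GR-EGFP intensity difference per well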
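Buffer or medium: tet-free, stripped-serum medium; Also added: dexamethasone, 1.0 µM final; Technique: high-content fluorescence imaging after fixation; Times: 48 h induction, 1 h compound, 30 min dex at 37 °C; Read-out: per-cell GR-EGFP intensity, nucleus versus surrounding cytoplasmic ring, well-averaged.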
Active calls of the source: *; i = inactive; / = not tested or not shown; + = active, no number.

SMILES	Lmaj promast	PTEN del growth	Autophagy mod	bCat KO growth	Dynein cargo inh
COc1ccc(-c2nn(-c3ccccc3)cc2/C=N/n2cnnc2)cc1OC	4	94	i	75	-0.35
O=S(=O)(NCC(c1cccnc1)N1CCN(c2ccccc2)CC1)c1cc(F)ccc1F (stereo not drawn)	97*	104	i	94	-0.34
COc1ccc(-c2cn(-c3ccc(Br)cc3)c3[n+]2CCS3)cc1	100*	62	i	61	-0.94
O=C(O)C1CC(=O)N(c2ccc(OCc3ccc(Cl)cc3Cl)cc2)C1 (stereo not drawn)	-5	3.2*	i	3.3*	0.9
COc1cc(OC)cc(C(=O)Nc2nc3ccccc3[nH]2)c1	64*	52	i	48	-0.41
N#C/C(=C\c1ccc(N2CCCCC2)c([N+](=O)[O-])c1)c1nn(-c2ccccc2)c(N)c1C#N	99*	62	i	93	0.34
COc1ccccc1CCN=C(N)NS(=O)(=O)c1ccc(C)cc1	-1	/	+	/	-0.23
C/C=C/c1ccc(OCCCCN2CC(C)CC(C)C2)c(OC)c1 (stereo not drawn)	8	/	i	/	1.2
O=C(Cc1ccc(Cl)cc1)Oc1cccc2cccnc12	97*	3.0*	i	4.2*	-0.43
CCOC(=O)C(C(=O)OCC)C(Nc1cccc(Br)c1)c1ccccc1 (stereo not drawn)	1	1.6*	i	3.5*	-1.1
Cc1nc(CCNC(=O)CC2C(=O)NCCN2Cc2ccc(F)cc2)sc1C (stereo not drawn)	-2	/	i	/	0.98
Cc1ccc(CN2CCN(CC(=O)N=Nc3c(O)[nH]c4ccccc34)CC2)cc1	100*	73	i	65	-0.79
CCOc1ccc(S(=O)(=O)NCc2ccc(Cl)cc2)c2cccnc12	99*	86	i	86	1.3
O=C(CSc1nnnn1C1CCCCC1)Nc1ccccc1N1CCOCC1	60*	/	i	/	-1
O=C(Nc1ccon1)C12CC3CC(C1)CC(n1cnc([N+](=O)[O-])n1)(C3)C2	62*	/	i	/	0.64
CCOC(=O)c1oc2nc(CC(C)C)c3c(c2c1N)CCC3	6	90	i	108	-1.2
CCC(=O)NC(c1ccccc1Cl)c1c(O)ccc2ccccc12 (stereo not drawn)	22	73	i	87	-0.49
O=[N+]([O-])c1ccc(NCCCNS(=O)(=O)c2ccc(Cl)cc2)c(Cl)c1	94*	48	i	62	0.94
COc1ccc(NS(=O)(=O)c2cccc(NC(=O)c3ccc(Cl)nc3)c2)cc1	61*	/	i	/	2.1
CN1C(=O)CSc2ccc(NC(=O)N3CCN(c4ccccc4)CC3)cc21	21	/	i	/	-0.27
COc1ccccc1NC(=S)N(CCCN1CCOCC1)Cc1cn(C)c2ccccc12	68*	77	i	73	-0.52
C=CCn1c(SCCOc2ccc(OC)cc2)nnc1C(CO)NC(=O)c1ccc(OC)cc1 (stereo not drawn)	-1	88	i	85	1
O=C(CN1C(=O)COc2ccc(Cl)cc21)N1CCc2ccccc21	0	92	i	99	-0.65
Brc1ccc(-c2nnc3sc(CNCc4ccc5c(c4)OCO5)cn23)cc1	85*	94	i	97	0.39
O=C(CN1CCCC1)Nc1ccc(-c2nc3cc(NC(=O)CN4CCCC4)ccc3o2)cc1	101*	3.7*	+	2.4*	0.73
SMILES	Lmaj promast	PTEN del growth	Autophagy mod	bCat KO growth	Dynein cargo inh
O=S(=O)(c1ccccc1)c1nc(-c2cccs2)oc1NCC1CCCO1 (stereo not drawn)	86*	101	i	116	-1.2
Cc1cc(Br)c(Cl)cc1NC(=O)CN1C(=O)C2C3CC(c4ccccc4)C(C3)C2C1=O (stereo not drawn)	84*	22	i	28	-0.15
Cn1c(N2CCC(C(N)=O)CC2)nc2c1c(=O)n(Cc1cccc(Br)c1)c(=O)n2C	15	92	i	89	0.24
O=C(Nc1nnc(-c2ccncc2)o1)c1ccccc1	3	/	i	/	0.34
CCC(C)(C)C1CCC2(CC1)NC(CO)(CO)CO2 (stereo not drawn)	12	93	i	94	-1.2
CC(C)Oc1cccc(C(=O)C2CCCN(Cc3ccc(Oc4ncccn4)cc3)C2)c1 (stereo not drawn)	79*	/	i	/	-1
COc1ccccc1N/C(=N/S(=O)(=O)c1ccc(C)cc1)c1ccc(Cl)cc1	100*	67	i	80	0.99
Fc1ccccc1C1CC(c2ccco2)=Nc2ccccc2S1 (stereo not drawn)	/	/	/	/	-0.83
O=C(Nc1ccc2oc(-c3cccnc3)nc2c1)c1ccc(Br)o1	-4	97	i	103	-0.71
O=C1c2ccccc2C(=O)N1c1ccc(-c2nc3ccccc3o2)cc1	-9	73	+	89	1.3
O=C1/C(=C/c2ccccn2)COc2ccccc21	100*	/	i	/	-1.4
CN(CCO)CC(O)Cn1cnc2c1c(=O)n(C)c(=O)n2C (stereo not drawn) (tested in a mixture with another compound)	-2	94	i	87	0.74
COc1cc(C2N(C)CCC3(OCCO3)C2(C)C)cc(OC)c1OC (stereo not drawn)	58*	101	i	98	0.077
CC(C)(C)c1[nH]nc2c1C(Cc1ccccc1)C(C#N)=C(N)O2 (stereo not drawn)	3	102	i	97	-0.66
CCCc1[nH][nH]c(=O)c1C(c1cccc(Cl)c1)C(C#N)C#N (stereo not drawn)	15	103	i	93	1.1
COc1ccc(O)c(/C=N/c2sc(C)c(C)c2C#N)c1	-10	92	i	93	-0.3
COc1ccc(C2C(C(=O)N3CCN(C)CC3)c3cc(OC)c(OC)cc3C(=O)N2C)cc1 (stereo not drawn)	0	/	i	/	-0.52
Cc1ccc2oc(C(Cl)(Cl)Cl)cc(=O)c2c1	56*	25	i	25	-1.6
C/C(=C\C(=O)c1ccccc1)Nc1ccc(O)cc1	17	105	i	105	-2.8
Cc1ccccc1N1C(=O)C(Cl)=C(N2CCCCCC2)C1=O	-1	97	i	99	-0.43
CC1(C)Cc2c(sc(/N=C/N3CCCC3)c2C#N)C(C)(C)N1	12	102	i	95	-0.049
Cc1ccc(C2C3C(=O)N(c4ccccc4)C(=O)C3N3CCCN23)cc1 (stereo not drawn)	/	/	/	/	-0.84
COc1ccc(S(=O)(=O)N2CCCCC2)cc1NC(=O)c1cc(C)on1	4	/	i	/	2
Cc1cc(C)n(-c2nc(NC(C)(C)C)nc(NC(C)(C)C)n2)n1	23	12	i	4.6*	-0.3
CN(C)Cc1ccccc1Cc1ccccc1	0	103	i	98	-0.71
CCN1CCN(C(=S)c2ccc(-c3ccccc3)cc2)CC1	80*	/	i	/	-0.49
CC1CCCN(c2ccc(/C=C(\C#N)c3nn(-c4ccccc4)c(N)c3C#N)cc2[N+](=O)[O-])C1 (stereo not drawn)	96*	52	i	54	1.9
